Here are results for 11 compounds from ChEMBL document CHEMBL1123580, “Synthesis and biological properties of side-chain-modified bleomycins” (1987).

Assay [1] has as its system B16. The assay is described as follows: Effect on the survival of mouse B16 melanoma cells was determined at a dose of 100 ug/mL in vitro. It is filed as functional. As to conditions: read-out: Survival. The method, boiled down:
(§1)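 B16 mouse melanoma cells from log-phase cultures seeded at 5 × 10^4 cells/mL in Dulbecco's modified Eagle medium with 10% newborn calf serum; after 24 h, exposed to agent (10 or 100 µg/mL) for 21 h, washed twice, fresh medium. Cells trypsinized and counted 48 h after start of incubation; viability by Trypan blue exclusion. Survival = T/C × 100 versus untreated control; mean of three samples.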

Assay [2] concerns B16. Description: Effect on the survival of mouse B16 melanoma cells was determined at a dose of 10 ug/mL in vitro. It is filed as functional. Conditions: read-out: Survival. In a few lines:
as §1

Turning to `Cc1c(N)nc(C(CC(N)=O)NCC(N)C(N)=O)nc1C(=O)NC(C(=O)NC(C)C(O)C(C)C(=O)NC(C(=O)NCCc1nc(-c2nc(C(=O)NCCC[S+](C)CC(=O)Nc3ccc([N+](=O)[O-])cc3)cs2)cs1)C(C)O)C(O[C@@H]1O[C@@H](CO)[C@@H](O)[C@@H](O)[C@@H]1O[C@H]1O[C@H](CO)[C@@H](O)[C@@H](OC(N)=O)[C@@H]1O)c1c[nH]cn1` (some centres not stated), the viability at 100 µg/mL in assay [1] stood at 30%. In addition, the viability at 10 µg/mL in assay [2] came to 46%.
Regarding `Cc1c(N)nc(C(CC(N)=O)NCC(N)C(N)=O)nc1C(=O)NC(C(=O)NC(C)C(O)C(C)C(=O)NC(C(=O)NCCc1nc(-c2nc(C(=O)NCCC[S+](C)CC(=O)N3CCCC3)cs2)cs1)C(C)O)C(O[C@@H]1O[C@@H](CO)[C@@H](O)[C@@H](O)[C@@H]1O[C@H]1O[C@H](CO)[C@@H](O)[C@@H](OC(N)=O)[C@@H]1O)c1c[nH]cn1` (some centres not stated), the viability at 100 µg/mL in assay [1] was found to be 29%. Also, in assay [2], the viability at 10 µg/mL was 35%.
The corresponding values for `Cc1c(N)nc(C(CC(N)=O)NCC(N)C(N)=O)nc1C(=O)NC(C(=O)NC(C)C(O)C(C)C(=O)NC(C(=O)NCCc1nc(-c2nc(C(=O)NCCC[S+](C)CC(=O)N3CCOCC3)cs2)cs1)C(C)O)C(O[C@@H]1O[C@@H](CO)[C@@H](O)[C@@H](O)[C@@H]1O[C@H]1O[C@H](CO)[C@@H](O)[C@@H](OC(N)=O)[C@@H]1O)c1c[nH]cn1` (some centres not stated) are 28% and 51%.
The corresponding values for `Cc1c(N)nc(C(CC(N)=O)NCC(N)C(N)=O)nc1C(=O)NC(C(=O)NC(C)C(O)C(C)C(=O)NC(C(=O)NCCc1nc(-c2nc(C(=O)NCCC[S+](C)CC(=O)Nc3ccc4ccccc4c3)cs2)cs1)C(C)O)C(O[C@@H]1O[C@@H](CO)[C@@H](O)[C@@H](O)[C@@H]1O[C@H]1O[C@H](CO)[C@@H](O)[C@@H](OC(N)=O)[C@@H]1O)c1c[nH]cn1` (some centres not stated) are 32% and 48%.
On to `Cc1c(N)nc(C(CC(N)=O)NCC(N)C(N)=O)nc1C(=O)NC(C(=O)NC(C)C(O)C(C)C(=O)NC(C(=O)NCCc1nc(-c2nc(C(=O)NCCC[S+](C)CC(N)=O)cs2)cs1)C(C)O)C(O[C@@H]1O[C@H](CO)[C@H](O)[C@@H](O)[C@@H]1O[C@H]1O[C@@H](CO)[C@@H](O)[C@H](OC(N)=O)[C@H]1O)c1c[nH]cn1` (some centres not stated), for which the viability at 100 µg/mL in assay [1] stood at 21%. The viability at 10 µg/mL in assay [2] was 38%.
The corresponding values for `Cc1c(N)nc(C(CC(N)=O)NCC(N)C(N)=O)nc1C(=O)NC(C(=O)NC(C)C(O)C(C)C(=O)NC(C(=O)NCCc1nc(-c2nc(C(=O)NCCC[S+](C)CC(=O)Nc3ccccc3)cs2)cs1)C(C)O)C(O[C@@H]1O[C@@H](CO)[C@@H](O)[C@@H](O)[C@@H]1O[C@H]1O[C@H](CO)[C@@H](O)[C@@H](OC(N)=O)[C@@H]1O)c1c[nH]cn1` (some centres not stated) are 27% and 45%.
For `COc1ccc(NC(=O)C[S+](C)CCCNC(=O)c2csc(-c3csc(CCNC(=O)C(NC(=O)C(C)C(O)C(C)NC(=O)C(NC(=O)c4nc(C(CC(N)=O)NCC(N)C(N)=O)nc(N)c4C)C(O[C@@H]4O[C@@H](CO)[C@@H](O)[C@@H](O)[C@@H]4O[C@H]4O[C@H](CO)[C@@H](O)[C@@H](OC(N)=O)[C@@H]4O)c4c[nH]cn4)C(C)O)n3)n2)cc1` (some centres not stated), in that order: 28% and 40%.
Regarding `CCOC(=O)C[S+](C)CCCNC(=O)c1csc(-c2csc(CCNC(=O)C(NC(=O)C(C)C(O)C(C)NC(=O)C(NC(=O)c3nc(C(CC(N)=O)NCC(N)C(N)=O)nc(N)c3C)C(O[C@@H]3O[C@@H](CO)[C@@H](O)[C@@H](O)[C@@H]3O[C@H]3O[C@H](CO)[C@@H](O)[C@@H](OC(N)=O)[C@@H]3O)c3c[nH]cn3)C(C)O)n2)n1` (some centres not stated), in assay [1], the viability at 100 µg/mL was found to be 27%. Also, the viability at 10 µg/mL in assay [2] came to 43%.
As to `Cc1c(N)nc(C(CC(N)=O)NCC(N)C(N)=O)nc1C(=O)NC(C(=O)NC(C)C(O)C(C)C(=O)NC(C(=O)NCCc1nc(-c2nc(C(=O)NCCC[S+](C)CC(=O)NC3CC3)cs2)cs1)C(C)O)C(O[C@@H]1O[C@@H](CO)[C@@H](O)[C@@H](O)[C@@H]1O[C@H]1O[C@H](CO)[C@@H](O)[C@@H](OC(N)=O)[C@@H]1O)c1c[nH]cn1` (some centres not stated), the viability at 100 µg/mL in assay [1] stood at 28%. In addition, the viability at 10 µg/mL in assay [2] came out at 38%.
For `Cc1c(N)nc(C(CC(N)=O)NCC(N)C(N)=O)nc1C(=O)NC(C(=O)NC(C)C(O)C(C)C(=O)NC(C(=O)NCCc1nc(-c2nc(C(=O)NCCC[S+](C)CC(=O)NC(C)C)cs2)cs1)C(C)O)C(O[C@@H]1O[C@H](CO)[C@@H](O)[C@@H](O)C1OC1O[C@@H](CO)C(O)[C@@H](OC(N)=O)[C@@H]1O)c1c[nH]cn1` (some centres not stated), in that order: 23% and 41%.
The corresponding values for `Cc1c(N)nc([C@H](CC(N)=O)NC[C@H](N)C(N)=O)nc1C(=O)N[C@H](C(=O)N[C@H](C)[C@@H](O)[C@H](C)C(=O)N[C@H](C(=O)NCCc1nc(-c2nc(C(=O)NCCC[S+](C)C)cs2)cs1)[C@@H](C)O)[C@@H](O[C@@H]1O[C@@H](CO)[C@@H](O)[C@H](O)[C@@H]1O[C@H]1O[C@H](CO)[C@@H](O)[C@H](OC(N)=O)[C@@H]1O)c1c[nH]cn1` [BLEOMYCIN A2] are 28% and 39%.
